Columns and labels:
[1] = target: T1, Muscarinic acetylcholine receptor M1 (Rattus norvegicus, UniProt P08482); experiment: The compound was tested for the inhibition of binding of [3H]N-Methyl-scopolamine to muscarinic acetylcholine receptor M1 of transfected A9L cells.; type: cell-based
T1 sequence (P08482 whole entry): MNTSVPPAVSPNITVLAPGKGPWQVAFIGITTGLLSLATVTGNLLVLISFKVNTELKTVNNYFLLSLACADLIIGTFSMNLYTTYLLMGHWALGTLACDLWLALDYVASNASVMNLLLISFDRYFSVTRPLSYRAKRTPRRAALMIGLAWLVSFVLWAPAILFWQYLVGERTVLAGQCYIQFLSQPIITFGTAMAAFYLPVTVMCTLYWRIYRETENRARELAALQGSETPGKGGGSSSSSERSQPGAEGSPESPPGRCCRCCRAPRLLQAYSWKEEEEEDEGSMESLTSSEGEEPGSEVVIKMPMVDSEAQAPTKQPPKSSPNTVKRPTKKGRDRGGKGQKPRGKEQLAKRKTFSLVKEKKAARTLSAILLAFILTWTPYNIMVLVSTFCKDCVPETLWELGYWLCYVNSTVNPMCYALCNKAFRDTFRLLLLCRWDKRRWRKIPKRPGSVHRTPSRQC
Summary of the method: (§1)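 Confluent A9L (transfected m1/m3) or NG108-15 (m4) cultures were lysed in 2 mM Tris-HCl pH 7.1/1 mM EDTA, 30 min, 2 °C, then homogenized. Crude membranes were spun at 50000g. Membranes (150–300 μg protein) were incubated with 0.5 nM [3H]NMS and varied analogue in DMEM-Hepes for 90 min at 37 °C, then filtered. Nonspecific binding was set with 1 μM atropine. Ki values are from 1–3 triplicate determinations.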

[2] = target: T2, Muscarinic acetylcholine receptor M2 (Rattus norvegicus, UniProt P10980); experiment: The compound was tested for the inhibition of binding of [3H]N-Methyl-scopolamine to muscarinic acetylcholine receptor M2 of rat heart tissue membranes.; type: cell membranes, Membrane
T2 sequence (P10980 whole entry): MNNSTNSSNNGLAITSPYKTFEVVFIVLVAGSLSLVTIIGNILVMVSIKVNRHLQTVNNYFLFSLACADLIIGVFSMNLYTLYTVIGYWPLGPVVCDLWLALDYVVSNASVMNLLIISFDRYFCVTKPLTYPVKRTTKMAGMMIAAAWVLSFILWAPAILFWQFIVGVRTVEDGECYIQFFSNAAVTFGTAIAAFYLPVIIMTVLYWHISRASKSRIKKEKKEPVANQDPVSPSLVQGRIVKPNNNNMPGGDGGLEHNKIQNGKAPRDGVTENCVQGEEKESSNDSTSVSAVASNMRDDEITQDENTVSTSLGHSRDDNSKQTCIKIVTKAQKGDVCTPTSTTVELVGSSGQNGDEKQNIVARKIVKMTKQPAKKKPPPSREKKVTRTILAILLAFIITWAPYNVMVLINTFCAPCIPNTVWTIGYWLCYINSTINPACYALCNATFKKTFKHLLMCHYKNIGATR
Summary of the method: (§2)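 Rat heart membranes (150–300 μg protein) incubated 90 min at 37 °C in DMEM-Hepes with 0.5 nM [3H]NMS and varied unlabeled analogue concentrations. Bound radioligand collected by rapid GF/B filtration, washed with ice-cold 0.9% NaCl, and scintillation counted. Nonspecific binding with 1 μM atropine subtracted. Ki values come from one to three determinations, each in triplicate.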

[3] = target: T1, Muscarinic acetylcholine receptor M1; experiment: Inhibition of binding of [3H]N-methylscopolamine to muscarinic acetylcholine receptor M1 of transfected rat A9L cells.; type: cell-based
[4] = target: T3, Muscarinic acetylcholine receptor M3 (Rattus norvegicus, UniProt P08483); experiment: Compound was tested for the inhibition of binding of [3H]N-Methyl-scopolamine to mmuscarinic acetylcholine receptor M3 of transfected rat A9L cells; type: cell-based; summary of the method: as §1
[5] = target: T2, Muscarinic acetylcholine receptor M2; experiment: Inhibition of binding of [3H]N-methylscopolamine to muscarinic acetylcholine receptor M2 of rat heart tissue membrane.; type: tissue-based; summary of the method: as §2
[6] = target: T4, Muscarinic acetylcholine receptor M4 (Rattus norvegicus, UniProt P08485); experiment: Inhibition of binding of [3H]N-Methyl-scopolamine to muscarinic acetylcholine receptor M4 of rat […] NG108-15 cells; type: cell-based
T4 sequence (P08485 whole entry): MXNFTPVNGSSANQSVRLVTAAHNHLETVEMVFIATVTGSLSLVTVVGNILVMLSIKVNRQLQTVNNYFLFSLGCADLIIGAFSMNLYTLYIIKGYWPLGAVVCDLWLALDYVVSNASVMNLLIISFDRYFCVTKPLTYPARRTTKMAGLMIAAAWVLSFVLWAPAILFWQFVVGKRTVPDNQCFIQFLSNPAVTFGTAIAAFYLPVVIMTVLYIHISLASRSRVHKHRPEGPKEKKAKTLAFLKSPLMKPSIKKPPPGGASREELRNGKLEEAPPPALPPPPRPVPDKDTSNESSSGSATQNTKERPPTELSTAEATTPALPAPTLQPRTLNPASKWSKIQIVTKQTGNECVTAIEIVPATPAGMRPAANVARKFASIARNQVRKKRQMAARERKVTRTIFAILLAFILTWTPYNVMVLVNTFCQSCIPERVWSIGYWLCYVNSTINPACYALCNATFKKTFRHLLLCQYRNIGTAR

[7] = target: T1, Muscarinic acetylcholine receptor M1; experiment: The compound was tested for the inhibition of binding of [3H]N-Methyl-scopolamine to muscarinic acetylcholine receptor M1r of transfected A9L cells.; type: cell-based
Summary of the method: (§3)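 Crude membranes (150–300 μg protein) were incubated 90 min at 37 °C in DMEM-Hepes with 0.5 nM [3H]NMS and a range of unlabeled analogue concentrations. Incubation was stopped by rapid GF/B filtration, followed by ice-cold 0.9% NaCl washes and scintillation counting. Nonspecific binding was defined with 1 μM atropine and subtracted. Ki came from one to three determinations, each run in triplicate.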

[8] = target: T3, Muscarinic acetylcholine receptor M3; experiment: The compound was tested for the inhibition of binding of [3H]N-Methyl-scopolamine to muscarinic acetylcholine receptor M3 of transfected A9L cells.; type: cell-based; summary of the method: as §3
[9] = target: T2, Muscarinic acetylcholine receptor M2; experiment: The compound was tested for the inhibition of binding of [3H]N-Methyl-scopolamine to muscarinic acetylcholine receptor M2 of rat heart tissue membranes; type: cell membranes, Membrane; summary of the method: as §3
[10] = target: T2, Muscarinic acetylcholine receptor M2; experiment: Inhibition of binding of [3H]N-Methyl-scopolamine to Muscarinic acetylcholine receptor M2 of rat heart tissue membranes.; type: cell membranes, Membrane; summary of the method: as §2
[11] = target: T3, Muscarinic acetylcholine receptor M3; experiment: The compound was tested for the inhibition of binding of [3H]N-Methyl-scopolamine to Muscarinic acetylcholine receptor M3 of transfected A9L cells.; type: cell-based; summary of the method: as §3
[12] = target: T1, Muscarinic acetylcholine receptor M1; experiment: Inhibition of binding of [3H]N-Methyl-scopolamine to Muscarinic acetylcholine receptor M1 of transfected A9L cells.; type: cell-based; summary of the method: as §1
[13] = target: T4, Muscarinic acetylcholine receptor M4; experiment: Inhibition of binding of [3H]N-Methyl-scopolamine to Muscarinic acetylcholine receptor M4 of NG108-15 cells.; type: cell-based; summary of the method: as §1

T3 sequence (P08483 whole entry): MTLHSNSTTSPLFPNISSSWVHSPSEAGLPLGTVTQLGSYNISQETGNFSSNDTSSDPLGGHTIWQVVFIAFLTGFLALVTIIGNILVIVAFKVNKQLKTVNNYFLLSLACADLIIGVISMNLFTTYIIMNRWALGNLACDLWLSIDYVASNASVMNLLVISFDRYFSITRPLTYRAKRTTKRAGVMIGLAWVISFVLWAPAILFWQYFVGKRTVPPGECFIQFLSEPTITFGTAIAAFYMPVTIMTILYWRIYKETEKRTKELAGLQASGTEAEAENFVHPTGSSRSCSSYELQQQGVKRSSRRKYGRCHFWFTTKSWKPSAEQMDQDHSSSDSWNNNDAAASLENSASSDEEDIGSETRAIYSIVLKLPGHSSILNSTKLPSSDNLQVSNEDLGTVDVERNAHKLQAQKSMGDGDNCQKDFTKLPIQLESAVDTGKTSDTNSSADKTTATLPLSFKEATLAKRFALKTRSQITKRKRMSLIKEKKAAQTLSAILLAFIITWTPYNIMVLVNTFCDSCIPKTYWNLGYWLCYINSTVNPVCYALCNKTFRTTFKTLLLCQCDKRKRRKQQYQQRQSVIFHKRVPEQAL

## CCN1C(=O)c2ccccc2N(C(=O)CN2CCN(C)CC2)c2ncccc21
[1]
  Ki: 7700 nM
[2]
  Ki: 8000 nM

## CNC(=O)c1ccc(CN2CCN(CC(=O)N3c4ccccc4C(=O)Nc4cccnc43)CC2)cc1
[3]
  Ki: 2840 nM
[4]
  Ki: 4020 nM
[5]
  Ki: 2650 nM
[6]
  Ki: 2940 nM

## CN1CCN(CC(=O)N2c3cc(CO[Si](C)(C)C(C)(C)C)ccc3C(=O)Nc3cccnc32)CC1
[7]
  Ki: > 30000 nM
[8]
  Ki: > 30000 nM
[9]
  Ki: 4400 nM

## O=C1Nc2cccnc2N(C(=O)CN2CCN(CCCl)CC2)c2ccccc21
[10]
  Ki: 210 nM
[11]
  Ki: 78 nM
[12]
  Ki: 52 nM
[13]
  Ki: 130 nM

— ChEMBL document CHEMBL1125581 (J Med Chem, 1991)
